Legend:
L1210 = assay: In vitro inhibitory dose that reduces L1210 cell line by 50% when added for a period of 70h; type: functional; settings: Mus musculus, L1210, 70 h; read-out: ID50 (the source's name)
Procedure, shortened: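 L1210 cultures were exposed to drug for 70 h, and cells were then counted. IC50 is the drug concentration (nM) that reduces cell numbers to 50% of untreated controls.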

[1] = Lipophilicity (Rm); type: physicochemical; settings: chromatographic, drug cations at pH 1-2
P388 [2] = assay: (§1) The % increase in lifespan of treated animals over that of control group of animals injected with tumor alone; type: functional, Mus musculus
P388 [3] = assay: (§2) Highest nontoxic optimal dose administered intraperitoneally after inoculation of P388 leukemia cells; type: functional, Mus musculus
Procedure, shortened: (§3)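 Mice were inoculated with 10^6 P388 leukemia cells. Drug was given intraperitoneally in 30% v/v EtOH/water on days 1, 5 and 9 after inoculation. OD is the highest nontoxic dose in mg/kg per day.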

P388 [4] = assay: as §2; type: functional, Mus musculus; procedure, shortened: as §3; remark: listed apart in the source
[5] = Chromatographic measure of drug lipophilicity determined for drug cations was evaluated; type: physicochemical
P388 [6] = assay: as §1; type: functional, Mus musculus; remark: listed apart in the source

Question: Which IC50 (L1210) does the source give for Nc1c2ccccc2nc2ccccc12 [AMINACRINE] here?
Answer: 1900 nM

Question: And the Rm [1]?
Answer: -0.08

Question: And the ILS (P388 [2])?
Answer: <20%

Question: What about the OD (P388 [3]) of the same molecule?
Answer: 20 mg/kg

Question: Which results are given for c1ccc2c(NCCN3CCN(CCNc4c5ccccc5nc5ccccc45)CC3)c3ccccc3nc2c1?
Answer: IC50 (L1210): 78 nM; Rm [1]: -0.77; ILS (P388 [2]): <20%; OD (P388 [3]): 3 mg/kg

Question: What does the source list for c1ccc2c(NCCCCCCCCCCNc3c4ccccc4nc4ccccc34)c3ccccc3nc2c1?
Answer: IC50 (L1210): 280 nM; Rm [1]: 0.45; ILS (P388 [2]): <20%; OD (P388 [3]): 5.9 mg/kg

Question: Which results are given for c1ccc2c(NCCCCNCCCNc3c4ccccc4nc4ccccc34)c3ccccc3nc2c1?
Answer: IC50 (L1210): 29 nM; Rm [1]: -0.39; ILS (P388 [2]): <20%; OD (P388 [3]): 10 mg/kg

Question: Which IC50 (L1210) does the source give for O=C(CCNc1c2ccccc2nc2ccccc12)NCCNc1c2ccccc2nc2ccccc12 here?
Answer: > 3500 nM

Question: What about the Rm [1] of the same molecule?
Answer: -0.43

Question: And the ILS (P388 [2])?
Answer: <20%

Question: And the OD (P388 [3])?
Answer: 50 mg/kg

Question: Which results are given for c1ccc2c(NCCCNCCNCCCNc3c4ccccc4nc4ccccc34)c3ccccc3nc2c1?
Answer: IC50 (L1210): 560 nM; Rm [1]: -0.86; ILS (P388 [2]): <20%; OD (P388 [3]): 10 mg/kg

Question: Which results are given for O=C(CCNc1c2ccccc2nc2ccccc12)NCCCNc1c2ccccc2nc2ccccc12?
Answer: IC50 (L1210): > 3500 nM; Rm [1]: -0.28; ILS (P388 [2]): <20%; OD (P388 [3]): 15 mg/kg

Question: What does the source list for c1ccc2c(NCCCCCCCNc3c4ccccc4nc4ccccc34)c3ccccc3nc2c1?
Answer: IC50 (L1210): 50 nM; Rm [1]: 0.21; ILS (P388 [2]): <20%; OD (P388 [3]): 8.9 mg/kg

Question: What does the source list for c1ccc2c(NCCCCCNc3c4ccccc4nc4ccccc34)c3ccccc3nc2c1?
Answer: IC50 (L1210): 3700 nM; Rm [1]: 0.02; ILS (P388 [2]): <20%; OD (P388 [3]): 20 mg/kg

Question: For Cn1nc(C(=O)NCCCCNc2c3ccccc3nc3ccccc23)cc1C(=O)NCCCCNc1c2ccccc2nc2ccccc12, which IC50 (L1210) is on record?
Answer: 24 nM

Question: What about the Rm [1] of the same molecule?
Answer: 0.11

Question: What about the ILS (P388 [2]) of the same molecule?
Answer: 26%

Question: What about the OD (P388 [3]) of the same molecule?
Answer: 8.9 mg/kg

Question: For c1ccc2c(NCCCCCCNc3c4ccccc4nc4ccccc34)c3ccccc3nc2c1, which IC50 (L1210) is on record?
Answer: 110 nM

Question: What about the Rm [1] of the same molecule?
Answer: 0.15

Question: What about the ILS (P388 [2]) of the same molecule?
Answer: <20%

Question: What about the OD (P388 [3]) of the same molecule?
Answer: 13.3 mg/kg

Question: With CN(CCCNc1c2ccccc2nc2ccccc12)CCCNc1c2ccccc2nc2ccccc12 as the molecule, how does the IC50 (L1210) read?
Answer: 780 nM

Question: What about the Rm [1] of the same molecule?
Answer: -0.65

Question: What about the ILS (P388 [2]) of the same molecule?
Answer: <20%

Question: And the OD (P388 [3])?
Answer: 10 mg/kg

Question: For c1ccc2c(NCCCCCCCCNc3c4ccccc4nc4ccccc34)c3ccccc3nc2c1, which IC50 (L1210) is on record?
Answer: 170 nM

Question: What about the Rm [1] of the same molecule?
Answer: 0.28

Question: What about the ILS (P388 [2]) of the same molecule?
Answer: <20%

Question: What about the OD (P388 [3]) of the same molecule?
Answer: 8.9 mg/kg

Question: With O=C(CNc1c2ccccc2nc2ccccc12)NCCCNc1c2ccccc2nc2ccccc12 as the molecule, how does the IC50 (L1210) read?
Answer: > 3500 nM

Question: And the Rm [1]?
Answer: -0.24

Question: What about the ILS (P388 [2]) of the same molecule?
Answer: <20%

Question: And the OD (P388 [3])?
Answer: 50 mg/kg

Question: With O=C(CCCNc1c2ccccc2nc2ccccc12)NCCNc1c2ccccc2nc2ccccc12 as the molecule, how does the IC50 (L1210) read?
Answer: > 3500 nM

Question: What about the Rm [1] of the same molecule?
Answer: -0.19

Question: And the ILS (P388 [2])?
Answer: <20%

Question: What about the OD (P388 [3]) of the same molecule?
Answer: 50 mg/kg

Question: Which results are given for O=C(CNc1c2ccccc2nc2ccccc12)NCCNc1c2ccccc2nc2ccccc12?
Answer: IC50 (L1210): > 4000 nM; Rm [1]: -0.41; ILS (P388 [2]): <20%; OD (P388 [3]): 50 mg/kg

Question: What does the source list for Cn1nc(C(=O)NCCCNc2c3ccccc3nc3ccccc23)cc1C(=O)NCCCNc1c2ccccc2nc2ccccc12?
Answer: IC50 (L1210): 55 nM; Rm [1]: 0; ILS (P388 [2]): 65%; OD (P388 [3]): 20 mg/kg

Question: Which IC50 (L1210) does the source give for O=C(CCCNc1c2ccccc2nc2ccccc12)NCCCNc1c2ccccc2nc2ccccc12 here?
Answer: > 3500 nM

Question: What about the Rm [1] of the same molecule?
Answer: -0.12

Question: And the ILS (P388 [2])?
Answer: <20%

Question: What about the OD (P388 [3]) of the same molecule?
Answer: 50 mg/kg

Question: With Cn1nc(C(=O)NCCNc2c3ccccc3nc3ccccc23)cc1C(=O)NCCNc1c2ccccc2nc2ccccc12 as the molecule, how does the IC50 (L1210) read?
Answer: 13 nM

Question: And the Rm [1]?
Answer: -0.3

Question: What about the ILS (P388 [2]) of the same molecule?
Answer: 46%

Question: What about the OD (P388 [3]) of the same molecule?
Answer: 20 mg/kg

Question: Which results are given for c1ccc2c(NCCCN3CCN(CCCNc4c5ccccc5nc5ccccc45)CC3)c3ccccc3nc2c1?
Answer: OD (P388 [4]): 3 mg/kg; Rm [1]: -0.72; ILS (P388 [2]): <20%; OD (P388 [3]): 3 mg/kg; Rm [5]: -0.72; ILS (P388 [6]): <20%

Question: With c1ccc2c(NCCNCCNCCNc3c4ccccc4nc4ccccc34)c3ccccc3nc2c1 as the molecule, how does the IC50 (L1210) read?
Answer: 2900 nM

Question: And the Rm [1]?
Answer: -0.9

Question: What about the ILS (P388 [2]) of the same molecule?
Answer: <20%

Question: What about the OD (P388 [3]) of the same molecule?
Answer: 10 mg/kg

Question: Which results are given for c1ccc2c(NCCCCNc3c4ccccc4nc4ccccc34)c3ccccc3nc2c1?
Answer: IC50 (L1210): 10800 nM; Rm [1]: -0.21; ILS (P388 [2]): <20%; OD (P388 [3]): 30 mg/kg

Question: Which IC50 (L1210) does the source give for c1ccc2c(NCCCCCCCCCNc3c4ccccc4nc4ccccc34)c3ccccc3nc2c1 here?
Answer: 160 nM

Question: What about the Rm [1] of the same molecule?
Answer: 0.4

Question: What about the ILS (P388 [2]) of the same molecule?
Answer: <20%

Question: What about the OD (P388 [3]) of the same molecule?
Answer: 5.9 mg/kg

Question: For c1ccc2c(NCCCNCCCNc3c4ccccc4nc4ccccc34)c3ccccc3nc2c1, which IC50 (L1210) is on record?
Answer: 480 nM

Question: What about the Rm [1] of the same molecule?
Answer: -0.53

Question: And the ILS (P388 [2])?
Answer: <20%

Question: And the OD (P388 [3])?
Answer: 5 mg/kg
